Results on 13 compounds are retold here after ChEMBL document CHEMBL1121475, “Inhibitors of indoleethylamine N-methyltransferase. Derivatives of 3-methyl-2-thiazolidinimine. In vitro, in vivo, and metabolic studies” (J Med Chem, 1980).

Series [1] in a line: (§1) Dose that causes approximately 50% lethality in mice, when given perorally. The note with it: mouse, in vivo, po. It counts as ADME, organism-based. Summed up:
(§2)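 Mice in groups of one to three were dosed orally. Deaths were scored on day 7 after dosing, and the LD50 was obtained by graphical interpolation.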

Series [2] can be described thus: (§3) Dose that causes approximately 50% lethality in mice, when given intravenously. Type of series: ADME, organism-based. The note with it: mouse, in vivo, iv.
The subject of series [3] is Indolethylamine N-methyltransferase (Oryctolagus cuniculus). As to the kind of experiment: Compound tested for inhibitory activity against rabbit lung Indoleethylamine-N-methyltransferase at intravenous dose 4 mg/kg *(p<0.027).
For series [4] the test system is unchanged. The series is described as follows: In vivo evaluation of specific activity against rabbit lung Indoleethylamine-N-methyltransferase at oral dose of 25 mg/kg.
For series [5], the target named is Indolethylamine N-methyltransferase (Homo sapiens) (UniProt O95050). The series is described as follows: In vitro evaluation of Indoleethylamine-N-methyltransferase in human lung preparations for the ability to inhibit conversion of N-methyltryptamine (NMT) to N,N-dimethyltryptamine (DMT) at dose 25 ug/mL. It counts as tissue-based. Summed up: (§4)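 Human lung INMT was taken from the 50000g supernatant, cut with 40-60% ammonium sulfate, dialysed and purified on Sephadex G-150. The reaction contained 0.007 M N-methyltryptamine stock, S-[methyl-14C]adenosylmethionine and potassium phosphate, pH 7.9, in 0.105 mL, run 90 min at 37 °C. It was stopped with borate at pH 10. [14C]DMT was extracted into isoamyl alcohol and counted by scintillation.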

In series [6] the test system is Indolethylamine N-methyltransferase (Oryctolagus cuniculus). The series is described as follows: Compound tested for inhibitory activity against rabbit lung Indoleethylamine-N-methyltransferase at oral dose 25 mg/kg *(p<0.026).
The target in series [7] is Indolethylamine N-methyltransferase (Homo sapiens) (UniProt O95050). As to the kind of experiment: In vitro evaluation of Indoleethylamine-N-methyltransferase in human lung preparations for the ability to inhibit conversion of N-methyltryptamine (NMT) to N,N-dimethyltryptamine (DMT) at dose 2.5 ug/mL. Type of series: tissue-based. Summed up: as §4
In series [8] the test system is Indolethylamine N-methyltransferase (Oryctolagus cuniculus). As to the kind of experiment: In vivo evaluation of specific activity against rabbit lung Indoleethylamine-N-methyltransferase at intravenous dose of 4 mg/kgmade acidic to pH 2 with dil. HCl.
For series [9] the test system is unchanged. As to the kind of experiment: Compound tested for inhibitory activity against rabbit lung Indoleethylamine-N-methyltransferase at 4 mg/kg intravenously.
The test system is the same in series [10]. As to the kind of experiment: Compound tested for inhibitory activity against rabbit lung Indoleethylamine-N-methyltransferase at oral dose 25 mg/kg.
For series [11] the test system is unchanged. As to the kind of experiment: Compound tested for specific activity against rabbit lung Indoleethylamine-N-methyltransferase at intravenous dose of 10 mg/kg.
The test system is the same in series [12]. As to the kind of experiment: Compound tested for specific activity against rabbit lung Indoleethylamine-N-methyltransferase at oral dose of 20 mg/kg.
For series [13], the system named is Oryctolagus cuniculus. The series is described as follows: 25 mg/kg of [14C]- radiolabeled compound was perorally injected in rabbit, and radioactivity content in urine was estimated at 0-6 h. It counts as ADME, organism-based. The note with it: in vivo, po. Summed up: (§5)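 Male New Zealand white rabbit (825 g) dosed by gavage at 25 mg/kg. The dosing solution was [14C]-labelled plus unlabelled drug in distilled water, 2 mg free base/mL, specific activity 1183 dpm/μg. Urine collected at 6, 24, 48 and 72 h and feces at 24, 48 and 72 h. Radioactivity is expressed as % of administered dose.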

Series [14] concerns Oryctolagus cuniculus. The series is described as follows: 25 mg/kg of [14C]- radiolabeled compound was orally (gavage) injected in rabbit, and radioactivity content in feces was estimated (total). Type of series: ADME, organism-based. The note with it: in vivo, po. Summed up:
as §5

Series [15] is filed under the species Mus musculus. The series is described as §1. It counts as functional. The note with it: po. Summed up: as §2
The test system of series [16] is Oryctolagus cuniculus. As to the kind of experiment: 25 mg/kg of [14C]- radiolabeled compound was perorally injected in rabbit, and radioactivity content in urine was estimated at 24-48 h. Type of series: ADME, organism-based. The note with it: in vivo, po. Summed up:
as §5

Series [17] concerns Oryctolagus cuniculus. The series is described as follows: 25 mg/kg of [14C]- radiolabeled compound was perorally injected in rabbit, and radioactivity content in urine was estimated (total). The note with it: in vivo, po. Type of series: ADME, organism-based. An outline of the steps:
as §5

For series [18], the system named is Oryctolagus cuniculus. The series is described as follows: 25 mg/kg of [14C]- radiolabeled compound was perorally injected in rabbit, and radioactivity content in urine was estimated at 48-72 h. The note with it: in vivo, po. Type of series: ADME, organism-based. An outline of the steps: as §5
Series [19] relates to Oryctolagus cuniculus. The series is described as follows: 10 mg/kg of [14C]- radiolabeled compound was intravenously […] injected in rabbit, and radioactivity content in feces was estimated (total). It counts as ADME, organism-based. The note with it: in vivo, iv. Summed up:
(§6)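 Male New Zealand white rabbit (825 g), [14C]-labelled drug given intravenously at 10 mg/kg. Urine collected at 6, 24, 48 and 72 h and feces at 24, 48 and 72 h post-dose. Radioactivity is counted and expressed as % of administered dose.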

Series [20] deals with Oryctolagus cuniculus. The series is described as follows: 25 mg/kg of [14C]- radiolabeled compound was orally (gavage) injected in rabbit, and radioactivity content in feces was estimated at 0-24 h. Type of series: ADME, organism-based. The note with it: in vivo, po. Summed up:
as §5

Series [21] relates to Oryctolagus cuniculus. As to the kind of experiment: 25 mg/kg of [14C]- radiolabeled compound was orally (gavage) injected in rabbit, and radioactivity content in feces was estimated at 24-48 h. Type of series: ADME, organism-based. The note with it: in vivo, po. Summed up:
as §5

The test system of series [22] is Oryctolagus cuniculus. As to the kind of experiment: 10 mg/kg of [14C]- radiolabeled compound was intravenously injected in rabbit, and radioactivity content in urine was estimated at 0-6 h. It counts as ADME, organism-based. The note with it: in vivo, iv. An outline of the steps:
as §6

The subject of series [23] is Oryctolagus cuniculus. The series is described as follows: 10 mg/kg of [14C]- radiolabeled compound was intravenously […] injected in rabbit, and radioactivity content in feces was estimated at 0-24 h. Type of series: ADME, organism-based. The note with it: in vivo, iv. An outline of the steps: as §6
For series [24], the system named is Oryctolagus cuniculus. As to the kind of experiment: 10 mg/kg of [14C]- radiolabeled compound was intravenously injected in rabbit, and radioactivity content in urine was estimated at 24-48 h. It counts as ADME, organism-based. The note with it: in vivo, iv. An outline of the steps: as §6
Series [25] has as its system Oryctolagus cuniculus. As to the kind of experiment: 25 mg/kg of [14C]- radiolabeled compound was orally (gavage) injected in rabbit, and radioactivity content in feces was estimated at 48-72 h. The note with it: in vivo, po. Type of series: ADME, organism-based. An outline of the steps: as §5
Series [26] has as its system Mus musculus. The series is described as §3. It counts as functional. The note with it: iv.
In series [27] the test system is Oryctolagus cuniculus. As to the kind of experiment: 10 mg/kg of [14C]- radiolabeled compound was intravenously injected in rabbit, and radioactivity content in urine was estimated (total). It counts as ADME, organism-based. The note with it: in vivo, iv. An outline of the steps: as §6
Series [28] relates to Oryctolagus cuniculus. As to the kind of experiment: 25 mg/kg of [14C]- radiolabeled compound was perorally injected in rabbit, and radioactivity content in urine was estimated at 6-24 h. Type of series: ADME, organism-based. The note with it: in vivo, po. Summed up: as §5
For series [29], the system named is Oryctolagus cuniculus. As to the kind of experiment: 10 mg/kg of [14C]- radiolabeled compound was intravenously […] injected in rabbit, and radioactivity content in feces was estimated at 24-48 h. Type of series: ADME, organism-based. The note with it: in vivo, iv. An outline of the steps: as §6
For series [30], the system named is Oryctolagus cuniculus. As to the kind of experiment: 10 mg/kg of [14C]- radiolabeled compound was intravenously injected in rabbit, and radioactivity content in urine was estimated at 48-72 h. The note with it: in vivo, iv. Type of series: ADME, organism-based. Summed up:
as §6

Series [31] relates to Oryctolagus cuniculus. The series is described as follows: 10 mg/kg of [14C]- radiolabeled compound was intravenously […] injected in rabbit, and radioactivity content in feces was estimated at 48-72 h. The note with it: in vivo, iv. It counts as ADME, organism-based. Summed up:
as §6

Series [32] concerns Oryctolagus cuniculus. As to the kind of experiment: 10 mg/kg of [14C]- radiolabeled compound was intravenously injected in rabbit, and radioactivity content in urine was estimated at 6-24 h. It counts as ADME, organism-based. The note with it: in vivo, iv. Summed up:
as §6

Series [33] can be described thus: Dose that causes approximately 50% lethality in mice, when given intraperitoneally. It counts as ADME, organism-based. The note with it: mouse, in vivo, ip.
Series [34] has as its system Indolethylamine N-methyltransferase (Oryctolagus cuniculus). As to the kind of experiment: In vivo evaluation of inhibitory activity against rabbit lung Indoleethylamine-N-methyltransferase at intravenous dose 10 mg/kg *(p<0.02).
For series [35] the test system is unchanged. As to the kind of experiment: In vivo evaluation of specific activity against rabbit lung Indoleethylamine-N-methyltransferase at intravenous dose of 4 mg/kg.
Series [36] shares this test system. The series is described as follows: Compound tested for inhibitory activity against rabbit lung Indoleethylamine-N-methyltransferase at intravenous dose 4 mg/kg *(p<0.008.

Sequence of Indolethylamine N-methyltransferase (Homo sapiens) (O95050 whole entry): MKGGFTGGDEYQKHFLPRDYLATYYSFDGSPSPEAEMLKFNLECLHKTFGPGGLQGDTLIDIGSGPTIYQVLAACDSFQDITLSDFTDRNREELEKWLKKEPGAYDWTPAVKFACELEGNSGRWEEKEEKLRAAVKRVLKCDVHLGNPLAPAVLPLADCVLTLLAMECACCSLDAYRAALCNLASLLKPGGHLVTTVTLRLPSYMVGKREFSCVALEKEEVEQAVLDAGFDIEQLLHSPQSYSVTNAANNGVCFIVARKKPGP

Turning to `CN1CCS/C1=N\C(=O)c1cccnc1`, the values for the 50% lethal dose (LD50) in series [1] and in series [2] were 570 mg/kg and 279 mg/kg, respectively. Also, the inhibition (usually the change of the read-out against control, counted positive when it falls) in series [3] is 37.8%; in series [5], 5%; in series [6], 76.2%; in series [7] it was 0%. The Specific activity in series [4] came out at 18400 dpm.
In the case of `CC(=O)NCC(=O)/N=C1\SCCN1C`, the Specific activity amounted to 33200 dpm in series [8] and 11600 dpm in [4]. Besides, the LD50 (as a rule, the dose expected to kill half of the subjects tested) is 936 mg/kg in series [1] and 408 mg/kg in series [2]. The inhibition in series [9] came to 60.6%; in [5], 51%; in series [7], 24%; in [10], 84.9%.
Take `CCNC(=O)/N=C1\SCCN1C`: the LD50 in [1] worked out at 203 mg/kg; in series [2] it was 1110 mg/kg. The compound also returned an inhibition in series [5] of 0%.
`CN1CCS/C1=N\C(=O)CCC(=O)O`: the LD50 in series [1] is > 8 mg/kg; in series [2], 1280 mg/kg. In addition, the results for the inhibition in [5], in [11] and in series [12] were 20%, 35.8% and 11.4%, respectively. Besides, the Specific activity in series [11] came to 36100 dpm; in [12], 34000 dpm.
`CN1CCS/C1=N\C(=O)CN`: the LD50 in series [1] is 4670 mg/kg; in [2], 549 mg/kg. In addition, the inhibition was found to be 54% in series [5] and 11% in series [7].
Turning to `CN1CCSC1=N`, the Dose excreted is 46.4% in [13]; 3.9% in series [14]; 2.9% in series [16]; 89.7% in [17]; 1.6% in [18]; 4.3% in series [19]. In addition, the Dose excreted in [20] is on record as 3.2%; in series [21], 0.6%; in series [22], 46.5%; in series [23], 3.1%; in series [24] it was 5.3%; in series [25], 0.1%. Moreover, the Dose excreted in series [27] is 82.8%; in series [28], 38.8%; in series [29], 0.9%; in [30], 3.3%; in series [31], 0.3%; in series [32], 27.7%. For the same compound, the LD50 in series [15] amounted to 432 mg/kg; in series [26], 118 mg/kg.
With `CN1CCS/C1=N\C(=O)/N=C1\SCCN1C`, the LD50 in series [1] amounted to 2000 mg/kg; in series [33], 1140 mg/kg. The Specific activity in series [4] came to 61200 dpm. The inhibition in series [5] turned out to be 0%; in series [10], 31.9%.
`CN1CCS/C1=N\S(=O)(=O)[O-].[Na+]`: the median lethal dose (LD50) is > 5 mg/kg in series [1] and > 2.5 mg/kg in series [2].
As for `CC(=O)CC(=O)/N=C1\SCCN1C`, the values for the inhibition in series [5] and in series [7] were 51% and 24%, respectively.
Take `CN1CCS/C1=N\CNC(=O)c1ccccc1`: the LD50 was found to be 534 mg/kg in series [1] and 122 mg/kg in series [2].
In series [34], `CC(=O)N[C@@H](Cc1ccccc1)C(=O)/N=C1\SCCN1C` returned an inhibition of 84.7%.
`CN1CCS/C1=N\C(=O)OC(C)(C)C`: the LD50 in [1] turned out to be 306 mg/kg; in series [2] it was 68 mg/kg. The inhibition in series [5] amounted to 6%.
As for `CC(=O)NC(Cc1ccccc1)C(=O)/N=C1\SCCN1C` (configuration not stated), the Specific activity in series [35] is 60000 dpm; in [4], 24100 dpm. Moreover, the LD50 is 173 mg/kg in series [1] and > 2000 mg/kg in series [33]. Also, the inhibition in [36] was found to be 28.9%; in [5] it was 23%; in series [7], 8%; in [10] it was 69%.
